HTR5A ag ctr: HTR5A agonists in luminescence cell assay, primary screen, counter-screen for OPRM1-OPRD1 heterodimer agonist project, full-deck HTS; 5-hydroxytryptamine receptor 5A (Homo sapiens), P47898; cell-based; activation, % at 9.3 µM; actives 0.61% (n = 340,000); AID 504692, 2011; in the data active = activation mostly above about 9.5%, no sharp cut-off; inactive = mostly below about 7.6%;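 also: 0% = cells with vehicle only and 100% = reference agonist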
OPRM1-OPRD1 inv: inverse agonists of MOR-DOR heterodimerization, primary screen, cell-based, luminescence | inhibition, % at 9.3 µM | cell-based MOR-DOR heterodimer luminescence, inverse agonism | Mu-type opioid receptor (Homo sapiens) + Delta-type opioid receptor (Homo sapiens), … | actives 0.21% (n = 340,000); in the data active = inhibition above about 22%, passing the limit was not always enough;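 also: 0% = cells with DMSO and 100% = wells without cells with DMSO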
HTR5A inv ctr: HTR5A inverse agonists in luminescence cell assay, primary screen, counter-screen for OPRM1-OPRD1 heterodimer inverse agonist project, full-deck HTS; 5-hydroxytryptamine receptor 5A (Homo sapiens), P47898; HTR5A cell line, inverse agonism; inhibition, % at 9.3 µM; actives 0.083% (n = 340,000); AID 504634, 2011; in the data active = inhibition mostly above about 23%, no sharp cut-off; inactive = mostly below about 18%;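 also: 0% = cells with DMSO and 100% = no-cell wells with DMSO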
DAGLB inh: DAGLB lipase inhibitors, primary screen, biochemical, fluorescence, HTS | actives 0.059% (n = 340,000) | inhibition, % at 5.17 µM | HEK293T DAGLB membrane lysate, EnzChek fluorogenic substrate | Diacylglycerol lipase-beta (Homo sapiens), Q8NCG7; in the data active = inhibition above about 34%;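 also: 0% = enzyme with vehicle and 100% = wells lacking enzyme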
Target sequence (Q8NCG7 whole entry, looked up): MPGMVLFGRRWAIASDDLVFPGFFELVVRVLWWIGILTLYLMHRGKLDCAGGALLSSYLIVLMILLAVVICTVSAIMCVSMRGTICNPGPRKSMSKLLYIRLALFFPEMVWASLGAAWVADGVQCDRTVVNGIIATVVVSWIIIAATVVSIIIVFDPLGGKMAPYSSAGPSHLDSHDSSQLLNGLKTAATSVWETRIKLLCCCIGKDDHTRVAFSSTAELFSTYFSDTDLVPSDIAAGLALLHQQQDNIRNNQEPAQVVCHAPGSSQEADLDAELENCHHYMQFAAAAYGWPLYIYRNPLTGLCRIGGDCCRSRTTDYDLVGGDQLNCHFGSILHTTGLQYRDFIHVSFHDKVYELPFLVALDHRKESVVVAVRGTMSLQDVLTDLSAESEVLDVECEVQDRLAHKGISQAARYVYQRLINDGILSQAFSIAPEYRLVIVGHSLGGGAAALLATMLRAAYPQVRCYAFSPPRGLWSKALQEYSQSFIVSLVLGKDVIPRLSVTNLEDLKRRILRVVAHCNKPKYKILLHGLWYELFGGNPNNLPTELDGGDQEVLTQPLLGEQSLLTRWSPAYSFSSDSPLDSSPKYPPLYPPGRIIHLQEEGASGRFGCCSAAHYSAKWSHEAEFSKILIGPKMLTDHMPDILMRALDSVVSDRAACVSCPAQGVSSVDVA
Arr AP2 block: inhibitors of beta-arrestin/AP2 binding, primary screen, biochemical, GPCR trafficking, flow cytometry. actives 0.31% (n = 340,000). AID 504490, 2011. FITC-arrestin peptide / GST-AP2 beads; AP2 beta2 appendage carries R879A mutation. beta-arrestin 1 C-terminal peptide binding to AP2 beta2-adaptin appendage (human). inhibition, % at 10 µM;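 active = inhibition above a set limit, near 3 SD of compounds lacking own fluorescence, cut at about 54% in these data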;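 also: plate controls were DMSO wells for no effect and 5 µM unlabelled arrestin peptide for full effect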
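System: GST-tagged AP2 beta2-adaptin appendage (R879A) on 4 µm glutathione beads / Reagent: FITC-arrestin peptide, 50 nM / Detection: HyperCyt-sampled flow cytometry, FL1 channel, ex 488/em 535 nm / Timing: 12 min plus 1 h, RT / Buffer or medium: PBS plus Tween 20 (0.05%) and BSA (0.1%)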
MOR-DOR ag: agonists of OPRM1-OPRD1 heterodimerization, primary screen, cell-based, luminescence | Mu-type opioid receptor (Homo sapiens) + Delta-type opioid receptor (Homo sapiens), … | cells | activation, % at 9.3 µM | actives 0.3% (n = 340,000); in the data active = activation above about 18%;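 also: 0% = vehicle-treated cells and 100% = reference agonist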
Arr AP2 CP1: inhibitors of arrestin peptide binding to AP2, confirmation, biochemical, cherry pick 1, flow cytometry beads; shares compounds with Arr AP2 block; GST-AP2 beads, FITC arrestin peptide binding; GST-fused beta2-adaptin appendage, R879A mutant; inhibition, % at 10 µM; actives 2% (n = 1,300); AID 504908, 2011;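 active = inhibition above a set limit, roughly 3 SD of non-fluorescent compound noise, cut at about 38% in these data; inactive = inhibition at or below that limit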;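 also: loss of bead fluorescence from 50 nM FITC arrestin peptide bound to appendage; 0% = negative control wells and 100% = excess unlabelled arrestin peptide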
GST-FITC bead: GST-fluorescein capture on glutathione beads, confirmation, artefact control for arrestin-AP2 inhibitor project, biochemical, cherry pick 1, flow cytometry; shares compounds with Arr AP2 block; GST-fluorescein binding to GSH beads, fluorescence, counter-screen; inhibition, % at 10 µM; actives 2% (n = 1,300);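 active = inhibition above 50%, about 3 SD of the inhibition seen with non-fluorescent compounds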;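 also: fluorescein maleimide labelled GST captured on 4 micron glutathione beads; higher means more loss of bead fluorescence from quenching or blocked binding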
* = called active by the depositor; · = not tested or not shown. In the library only some 1.4% were active in any assay of this set; here they are far more common.

SMILES	HTR5A ag ctr	OPRM1-OPRD1 inv	HTR5A inv ctr	DAGLB inh	Arr AP2 block	MOR-DOR ag	Arr AP2 CP1	GST-FITC bead
O=C(N/N=C/c1cccc([N+](=O)[O-])c1)c1cc2ccccc2o1	2	13	3	-3	107*	-3	2	-1
O=C(c1ccco1)N(Cc1cc2ccccc2[nH]c1=O)C1CCCCC1	5	8	-5	2	79*	-1	17	-9
Cc1ccc(NC(=O)COc2ccccc2C(N)=O)cc1S(=O)(=O)N1CCCCCC1	1	0	3	0	26	0	·	·
CC(=O)OC1(C)C=Cc2ccccc2C1=NS(=O)(=O)c1ccccc1 (stereo unspecified)	·	·	·	-1	·	·	·	·
COc1ccc2nc(C)cc(N3CCN(S(=O)(=O)c4ccccc4F)CC3)c2c1	-4	6	9	-1	62*	-2	-4	-6
C=C1C(=O)OC2C1CCC(C)C1C=CC(=O)C12C (stereo unspecified)	-2	-6	7	1	24	1	·	·
Cc1ccc(NC(=O)COC(=O)C2CSC3(C)CCC(=O)N23)cc1S(=O)(=O)N1CCOCC1 (stereo unspecified)	2	5	18	-1	64*	-1	-6	-3
COc1cc(/C=N/Nc2ccc(S(N)(=O)=O)cc2[N+](=O)[O-])cc(OC)c1O	-12	-12	42	32	0	2	·	·
CCOc1ccccc1NC(=O)c1ccc(S(=O)(=O)N2CCCCC2)cc1	-1	6	-3	-3	26	-1	·	·
CC(C)Cn1c(N)c(C(=O)COC(=O)c2ccc(Br)cc2)c(=O)n(C)c1=O	-3	-22	7	-1	4	5	2	1
Nc1c(N(C(=O)Nc2ccc(Cl)c(Cl)c2)C2CCCC2)c(=O)[nH]c(=O)n1Cc1ccccc1	6	17	-15	5	84*	-3	3	-5
C[C@H]1CCCCO[C@@H](CN(C)C(=O)NC2CCCCC2)[C@@H](C)CN([C@@H](C)CO)C(=O)c2cc(NC(=O)Cc3ccccc3)ccc2O1	·	·	·	0	·	·	·	·
CC(=O)N1CCc2cc(S(=O)(=O)C(C)CC(=O)NCc3ccco3)ccc21 (stereo unspecified)	·	·	·	-2	·	·	·	·
O=C(c1ccc(Cn2c(=O)[nH]c3ccccc3c2=O)cc1)N1CCN(c2ccccn2)CC1	12	2	-36	0	2	0	·	·
NS(=O)(=O)c1cccc(C(=O)N2CCCc3ccccc32)c1	·	·	·	3	·	·	·	·
COc1ccc(C2CCc3cc4c(cc3C2=NOC(C)=O)OCO4)cc1OC (stereo unspecified)	·	·	·	-1	·	·	·	·
COc1ccc2c3c(cccc13)N(C)N=C2C	4	-4	-13	0	62*	1	33	11
S=c1sscc1-c1ccccc1	2	21	-6	13	-3	-4	·	·
COc1ccc(C)cc1-n1c(SCC(=O)NCC2CCCO2)nc2c([nH]c3ccccc32)c1=O (stereo unspecified)	2	-3	-15	-5	-1	1	·	·
CC(C)(C)NC(=O)NC(=O)CN1CCCCCCC1	-2	1	7	-1	62*	0	-12	-4
Clc1ccc(-c2nc3c4ccccc4ccn3c2Cc2ccccc2)cc1	·	·	·	-10	·	·	·	·
COc1ccc(Cl)cc1NC(=O)NCCN1CCNC1=O	3	6	0	-2	60*	-1	8	-2
CCCn1c(=O)c2[nH]cnc2n(-c2ccc(Cl)cc2)c1=O	-1	4	9	1	58*	-1	11	-9
COc1ccc(NC(=O)CC(C)=O)c(OC)c1	-1	8	3	0	-1	-1	6	-3
O=C1Nc2ccccc2C1(O)c1ccccc1 (stereo unspecified)	-2	10	5	-3	4	-2	·	·
SMILES	HTR5A ag ctr	OPRM1-OPRD1 inv	HTR5A inv ctr	DAGLB inh	Arr AP2 block	MOR-DOR ag	Arr AP2 CP1	GST-FITC bead
COc1ccc(CC(NC(C)=O)C(=O)NC2CCN(c3nc(C)cc(C)c3C#N)CC2)cc1 (stereo unspecified)	-2	4	15	-1	55*	-1	0	-1
Cc1cccc(C(=O)N/C(=C/c2ccco2)C(=O)N2CCCCCC2)c1	3	5	-11	2	66*	-1	-2	11
Cc1ccc(NC(=O)N2CCOCC2)cc1NC(=O)N1CCOCC1	·	·	·	1	·	·	·	·
CN(C)c1cc2c(cc1NC(=O)c1ccccc1Cl)n(C)c(=O)n2C	-2	-1	11	2	-1	0	4	-14
O=c1cc(CO)[nH]cc1OCc1ccccc1	-3	9	-9	-2	61*	-2	-5	-5
COc1ccc(Nc2ncccc2C(=O)NCc2ccccc2)cc1	0	-9	26	-1	58*	2	0	-1
CCOC(=O)[C@H]1[C@H]2COc3ccc(Br)cc3[C@H]2N2C(=O)CN(Cc3ccc(Cl)cc3)C(=O)[C@@]12C	2	-6	-9	-4	12	1	·	·
CCCCN1C(=O)C(CC(=O)NCC2CCCCC2)CC(C(=O)N2CCOCC2)=C1C (stereo unspecified)	·	·	·	-3	·	·	·	·
O=S(=O)(NN=C1CCCCC1)c1ccccc1	4	7	-18	-1	-15	-1	·	·
CC(C)Cn1c(N)c(C(=O)COC(=O)c2ccncc2)c(=O)n(C)c1=O	6	11	-14	-6	-6	-3	-7	-4
CC1CCN(S(=O)(=O)N2CCC(C(=O)O)CC2)CC1	3	5	-7	0	56*	-1	20	-4
O=C(C1=C(O)C(=O)N(CCCn2ccnc2)C1c1cccc(Br)c1)c1ccco1 (stereo unspecified)	-1	17	22	-2	55*	-5	6	30
